One experiment deals with CAL-51. The experiment can be described thus: Antiproliferative activity against human CAL51 cells assessed as growth inhibition after 3 days by SRB assay. Type of experiment: functional. Particulars: CAL-51, 72 h. The method in brief:
(§1)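 Cells treated in duplicate in 96-well format with three-fold serial dilutions from 50 µM; DMSO solvent control, Nutlin-3 positive control. Sulforhodamine B staining after 3 days; GI50 derived from dilution series.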

Experiment [1] relates to HCT-116. The experiment can be described thus: Antiproliferative activity against human HCT116 cells assessed as growth inhibition after 3 days by SRB assay. Particulars: HCT-116, 72 h. In kind it is functional. The method in brief:
as §1

Experiment [2] deals with HCT-116. The experiment can be described thus: Antiproliferative activity against human HCT116 cells at 50 uM after 3 days by SRB assay relative to control. In kind it is functional. Particulars: HCT-116, 72 h. On the technique in general: In SRB staining, fixed cells bind dye roughly in proportion to their protein.
Experiment [3] relates to HCT-116. The experiment in a line: Antiproliferative activity against human HCT116 cells at 25 uM after 3 days by SRB assay relative to control. In kind it is functional. As to conditions: HCT-116, 72 h.
Experiment [4] deals with Cellular tumor antigen p53 (Homo sapiens) (UniProt P04637). The experiment can be described thus: Induction of p53 stabilization in human HCT116 cells assessed as ratio of p53 expression levels to GAPDH expression levels at 6.25 uM after 4 hrs by immunoblot analysis. In kind it is cell-based. The method, boiled down: (§2)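 HCT116 treated with 6.25, 12.5 or 25 µM for 4 or 8 h; 10 µM Nutlin-3 positive control, DMSO solvent control. Lysates immunoblotted for p53 and GAPDH; band densities quantified, p53 normalized to GAPDH and expressed as fold change versus DMSO.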
Cellular tumor antigen p53 (Homo sapiens), sequence (P04637 whole entry, looked up): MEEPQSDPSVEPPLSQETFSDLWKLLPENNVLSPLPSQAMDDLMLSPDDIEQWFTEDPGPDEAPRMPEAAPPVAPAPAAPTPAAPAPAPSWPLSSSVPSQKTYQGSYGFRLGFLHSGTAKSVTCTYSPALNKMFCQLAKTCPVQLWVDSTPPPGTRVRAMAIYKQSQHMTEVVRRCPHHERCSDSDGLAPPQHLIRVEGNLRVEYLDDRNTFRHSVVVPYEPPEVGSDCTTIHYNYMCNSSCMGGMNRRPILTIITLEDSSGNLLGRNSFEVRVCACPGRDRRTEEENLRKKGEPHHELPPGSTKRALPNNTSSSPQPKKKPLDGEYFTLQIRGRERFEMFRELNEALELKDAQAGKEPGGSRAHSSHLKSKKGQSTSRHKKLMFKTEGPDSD
(In western blotting, separated proteins are transferred to a membrane and probed.)

Experiment [5] has the same target. The experiment in a line: Induction of p53 stabilization in human HCT116 cells assessed as ratio of p53 expression levels to GAPDH expression levels at 25 uM after 8 hrs by immunoblot analysis. Type of experiment: cell-based. The method in brief:
as §2

Experiment [6] has the same target. The experiment can be described thus: Induction of p53 stabilization in human HCT116 cells assessed as ratio of p53 expression levels to GAPDH expression levels after 4 hrs by immunoblot analysis. In kind it is cell-based. The method in brief: as §2
For experiment [7] the target is unchanged. The experiment can be described thus: Induction of p53 stabilization in human HCT116 cells assessed as ratio of p53 expression levels to GAPDH expression levels at 12.5 uM after 4 hrs by immunoblot analysis. In kind it is cell-based. The method, boiled down: as §2
The target is the same in experiment [8]. The experiment in a line: Induction of p53 stabilization in human HCT116 cells assessed as ratio of p53 expression levels to GAPDH expression levels at 12.5 uM after 8 hrs by immunoblot analysis. In kind it is cell-based. The method, boiled down:
as §2

Experiment [9] has the same target. The experiment can be described thus: Induction of p53 stabilization in human HCT116 cells assessed as ratio of p53 expression levels to GAPDH expression levels at 6.25 uM after 8 hrs by immunoblot analysis. Type of experiment: cell-based. The method in brief:
as §2

For experiment [10] the target is unchanged. The experiment can be described thus: Induction of p53 stabilization in human HCT116 cells assessed as ratio of p53 expression levels to GAPDH expression levels at 25 uM after 4 hrs by immunoblot analysis. In kind it is cell-based. The method, boiled down:
as §2

The target is the same in experiment [11]. The experiment can be described thus: Induction of p53 stabilization in human HCT116 cells assessed as ratio of p53 expression levels to GAPDH expression levels after 8 hrs by immunoblot analysis. In kind it is cell-based. The method in brief:
as §2

The target is the same in experiment [12]. The experiment can be described thus: Induction of p53 stabilization in human HCT116 cells assessed as increase in p53 expression levels at 6.25 to 25 uM after 4 hrs by immunoblot analysis. In kind it is cell-based. The method, boiled down:
as §2

The target is the same in experiment [13]. The experiment in a line: Induction of p53 stabilization in human HCT116 cells assessed as increase in p53 expression levels at 6.25 to 25 uM after 8 hrs by immunoblot analysis. Type of experiment: cell-based. The method, boiled down: as §2
Experiment [14] has the same target. The experiment in a line: Induction of p53 stabilization in human HCT116 cells assessed as increase in p53 expression levels at 12.5 uM measured up to 90 mins in presence of varying concentrations of cycloheximide by immunoblot analysis. Type of experiment: cell-based. The method, boiled down: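 Cycloheximide chase in HCT116: cells given cycloheximide with or without 12.5 µM compound, samples collected at timed points; immunoblot for p53 and alpha-tubulin, p53 normalized to alpha-tubulin.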

Calls of active or inactive are those of the source. The rule behind the calls is not given here. Where only a bound is given, the exact number is not on record here.

A word on the GI50: it is the concentration giving 50% growth inhibition. What is called inhibition is the drop in the measured response relative to a control, in per cent. A high value points to strong suppression.

On to `O=C(/C=C/c1ccccc1)c1ccccc1` [CHALCONE], for which the values for the GI50 with CAL-51 and in the experiment with HCT-116 [1] were 1.85 µM and 3.96 µM, respectively. Further, the inhibition at 50 µM with HCT-116 [2] was 97.5%. Further, in the experiment on HCT-116 [3], the inhibition at 25 µM was 100%.

Regarding `O=C(/C=C/c1ccc(Cl)cc1)c1ccccc1` [4-CHLORO CHALCONE], the GI50 in the experiment on CAL-51 is 5.85 µM; in the experiment with HCT-116 [1], 16.5 µM. The Ratio in experiment [4] is 1.24; in experiment [5], 1.76; in [7], 3.1; in experiment [8], 1.15; in experiment [9] it was 1.38; in [10] it was 3.62. For the same molecule, the Activity entry in [6] and in [11] was “Dose-dependent effect” each time. For the same molecule, the inhibition at 50 µM in the experiment with HCT-116 [2] was 100%. This molecule also registered an inhibition at 25 µM in the experiment on HCT-116 [3] of 97.5%.

In the case of `Cc1ccc(COc2ccc(C(=O)/C=C/c3ccc(Cl)cc3)cc2)cc1`, the GI50 in the experiment on CAL-51 and in the experiment on HCT-116 [1] was above 50 µM each time. Further, the inhibition at 50 µM in the experiment with HCT-116 [2] was 16.9%. The molecule further displayed an inhibition at 25 µM with HCT-116 [3] of 12.3%.

Consider `O=C(/C=C/c1ccccc1Cl)c1ccc(OCc2ccccc2)cc1`, for which the GI50 in the experiment with CAL-51 came to 7.1 µM; with HCT-116 [1], 14.9 µM. Also, the inhibition at 50 µM in the experiment on HCT-116 [2] amounted to 99.7%. In the experiment on HCT-116 [3], the inhibition at 25 µM came out at 54.5%.

As for `O=C(/C=C/c1ccccc1[N+](=O)[O-])c1ccccc1`, the GI50 in the experiment on CAL-51 worked out at 2.59 µM; in the experiment with HCT-116 [1] it was 7.69 µM. Moreover, testing at 50 µM with HCT-116 [2] gave an inhibition of 100%. For the same molecule, at 25 µM the inhibition in the experiment with HCT-116 [3] was 100%.

For `COc1ccc(/C=C/C(=O)c2ccc(OCc3ccccc3)cc2)cc1`, the GI50 is above 50 µM in the experiment on CAL-51 and 36.9 µM in the experiment on HCT-116 [1]. In the experiment on HCT-116 [2], the inhibition at 50 µM is 13.2%. In the experiment on HCT-116 [3], this molecule yielded an inhibition at 25 µM of 9.5%.

For `Cc1ccc(COc2ccc(C(=O)/C=C/c3ccccc3)cc2)cc1`, the GI50 in the experiment on CAL-51 is 43.2 µM; in the experiment on HCT-116 [1], above 50 µM. The same molecule showed an inhibition at 25 µM with HCT-116 [3] of 4%.

Regarding `O=C(/C=C/c1ccc(Cl)cc1)c1ccc(OCc2ccccc2)cc1`, the GI50 in the experiment with CAL-51 and in the experiment with HCT-116 [1] was above 50 µM each time. In addition, the inhibition at 25 µM in the experiment with HCT-116 [3] was found to be 0.3%.

Consider `O=C(/C=C/c1ccc(OCc2ccccc2)cc1)c1ccccc1`, for which the values for the GI50 in the experiment on CAL-51 and in the experiment on HCT-116 [1] were 24.7 µM and above 50 µM, respectively. This molecule had an inhibition at 50 µM with HCT-116 [2] of 49.5%. Also, in the experiment on HCT-116 [3], the inhibition at 25 µM is 52.3%.

Turning to `COc1ccc(C2=N[C@H](c3ccc(Cl)cc3)[C@H](c3ccc(Cl)cc3)N2C(=O)N2CCNC(=O)C2)c(OC(C)C)c1`, the GI50 in the experiment with HCT-116 [1] worked out at 1.52 µM.

On to `COc1ccc(C(=O)/C=C/c2ccccc2)cc1` [4'-METHOXYCHALCONE], for which the results for the GI50 with CAL-51 and in the experiment on HCT-116 [1] were 3.33 µM and 3.57 µM, respectively. This molecule also came in with an inhibition at 50 µM in the experiment with HCT-116 [2] of 98.2%. For the same molecule, in the experiment with HCT-116 [3], the inhibition at 25 µM worked out at 99.7%.

As for `O=C(/C=C/c1ccccc1)c1ccc(OCc2ccccc2)cc1`, the GI50 with CAL-51 is 28.9 µM; in the experiment on HCT-116 [1], above 50 µM. The molecule further came in with an inhibition at 50 µM in the experiment on HCT-116 [2] of 33.8%. This molecule registered an inhibition at 25 µM with HCT-116 [3] of 24.3%.

For `COc1cccc(/C=C/C(=O)c2ccc(OCc3ccccc3)cc2)c1`, the results for the GI50 with CAL-51 and in the experiment on HCT-116 [1] were 13.7 µM and 35.4 µM, respectively. Further, the inhibition at 50 µM with HCT-116 [2] came out at 76%. In the experiment on HCT-116 [3], this molecule had an inhibition at 25 µM of 35.4%.

With `Cc1ccc(COc2ccc(C(=O)/C=C/c3ccc(F)cc3)cc2)cc1`, the GI50 in the experiment on CAL-51 and with HCT-116 [1] was above 50 µM in each case. Also, the inhibition at 50 µM in the experiment with HCT-116 [2] was 15.4%.

`O=C(/C=C/c1ccc(F)cc1)c1ccc(OCc2ccccc2)cc1`: the GI50 in the experiment with CAL-51 and in the experiment with HCT-116 [1] was above 50 µM each time.

As to `COc1ccc(CCC(=O)c2ccccc2)cc1`, the outcome in experiment [12] and in experiment [13] was inactive. In the experiment with HCT-116 [1], the GI50 is above 100 µM.

`COc1ccc(/C=C/C(=O)c2ccccc2)cc1` [4-METHOXY CHALCONE]: the figures for the GI50 in the experiment on CAL-51 and in the experiment with HCT-116 [1] were 2.69 µM and 3.86 µM, respectively. In addition, the outcome in experiment [14] was Active. Also, the Ratio in [4] came out at 1.11; in experiment [5], 1.7; in experiment [7] it was 1.41; in experiment [8], 1.2; in [9] it was 1.34; in experiment [10] it was 1.53. Further, the Activity result in experiment [6] and in [11] was “Dose-dependent effect” each time. For the same molecule, in the experiment on HCT-116 [2], the inhibition at 50 µM stood at 99.7%. Besides, testing at 25 µM with HCT-116 [3] gave an inhibition of 100%.

`O=C(/C=C/c1ccc([N+](=O)[O-])cc1)c1ccccc1`: the GI50 in the experiment with CAL-51 amounted to 1.21 µM; with HCT-116 [1] it was 3.13 µM. Besides, the inhibition at 50 µM in the experiment on HCT-116 [2] was determined as 100%. In the experiment on HCT-116 [3], testing at 25 µM gave an inhibition of 99.7%.

`O=C(/C=C/c1cccc([N+](=O)[O-])c1)c1ccccc1`: the figures for the GI50 in the experiment with CAL-51 and in the experiment with HCT-116 [1] were 1.08 µM and 4.47 µM, respectively. The molecule also gave an inhibition at 50 µM in the experiment with HCT-116 [2] of 99.7%. The molecule further registered an inhibition at 25 µM with HCT-116 [3] of 100%.

In the case of `COc1cc(/C=C/C(=O)c2ccccc2)cc(OC)c1OC`, the GI50 with CAL-51 worked out at 0.78 µM; in the experiment on HCT-116 [1], 0.473 µM. Further, in the experiment on HCT-116 [2], testing at 50 µM gave an inhibition of 99.7%. Moreover, the inhibition at 25 µM in the experiment on HCT-116 [3] worked out at 99.4%.

(Values after ChEMBL document CHEMBL4052795, “Synthesis and evaluation of modified chalcone based p53 stabilizing agents” (2017).)
